Laboratory results as given in ChEMBL document CHEMBL1141892, “Syntheses and properties of the major hydroxy metabolites in humans of blonanserin AD-5423, a novel antipsychotic agent” (Bioorg Med Chem Lett, 2005).

What was measured:
[1] = molecular target: 5-hydroxytryptamine receptor 2A (Homo sapiens, UniProt P28223); test: In vitro binding affinity against recombinant human 5-hydroxytryptamine 2A receptor […]
How it was run: (§1)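 Affinities are Ki values (nM) at human D2L and human 5-HT2A receptors, reported as mean ± SEM of three independent experiments.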

D(2) dopamine receptor = D(2) dopamine receptor (Homo sapiens, UniProt P14416); test: In vitro binding affinity against recombinant human dopamine receptor D2L […]; how it was run: as §1
Sequence of D(2) dopamine receptor (P14416 whole entry): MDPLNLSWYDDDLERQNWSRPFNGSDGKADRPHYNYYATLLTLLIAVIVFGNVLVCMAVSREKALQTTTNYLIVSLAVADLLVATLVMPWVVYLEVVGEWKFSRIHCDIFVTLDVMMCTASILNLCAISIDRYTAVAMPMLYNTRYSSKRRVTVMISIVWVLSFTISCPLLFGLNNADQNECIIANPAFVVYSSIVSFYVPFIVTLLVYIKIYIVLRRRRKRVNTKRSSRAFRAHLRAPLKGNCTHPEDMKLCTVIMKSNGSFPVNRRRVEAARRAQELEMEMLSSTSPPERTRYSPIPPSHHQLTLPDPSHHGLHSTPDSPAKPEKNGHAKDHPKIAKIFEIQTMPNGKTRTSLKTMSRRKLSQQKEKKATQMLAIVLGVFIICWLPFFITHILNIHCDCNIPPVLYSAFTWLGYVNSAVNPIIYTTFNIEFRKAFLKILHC

Sequence of 5-hydroxytryptamine receptor 2A (P28223 whole entry): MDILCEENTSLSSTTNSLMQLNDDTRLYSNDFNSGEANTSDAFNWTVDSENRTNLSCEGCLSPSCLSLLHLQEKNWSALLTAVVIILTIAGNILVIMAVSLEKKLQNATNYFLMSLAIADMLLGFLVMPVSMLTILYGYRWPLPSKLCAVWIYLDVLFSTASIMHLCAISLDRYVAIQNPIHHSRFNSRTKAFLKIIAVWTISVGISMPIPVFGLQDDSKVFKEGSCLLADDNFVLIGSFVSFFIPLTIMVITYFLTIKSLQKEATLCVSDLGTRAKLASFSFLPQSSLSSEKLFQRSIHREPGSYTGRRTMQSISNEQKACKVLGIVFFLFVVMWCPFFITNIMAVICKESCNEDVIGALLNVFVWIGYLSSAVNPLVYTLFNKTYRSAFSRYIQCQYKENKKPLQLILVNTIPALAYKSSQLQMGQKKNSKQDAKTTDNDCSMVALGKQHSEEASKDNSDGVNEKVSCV

| Structure (SMILES) | Ki [1] | Ki (D(2) dopamine receptor) |
| --- | --- | --- |
| CCN1CCN(c2cc(-c3ccc(F)cc3)c3c(n2)CCC[C@@H](O)CC3)CC1 | 0.0147 µM | 0.0062 µM |
| CCN1CCN(c2cc(-c3ccc(F)cc3)c3c(n2)CCCCCC3)CC1 [BLONANSERIN] | 0.00081 µM | 0.00014 µM |

Second part, the molecule after the results:

| Ki [1] | Ki (D(2) dopamine receptor) | Structure (SMILES) |
| --- | --- | --- |
| 0.0179 µM | 0.0119 µM | CCN1CCN(c2cc(-c3ccc(F)cc3)c3c(n2)CC[C@@H](O)CCC3)CC1 |
| 0.00967 µM | 0.0036 µM | CCN1CCN(c2cc(-c3ccc(F)cc3)c3c(n2)CC[C@H](O)CCC3)CC1 |
| 0.0185 µM | 0.0212 µM | CCN1CCN(c2cc(-c3ccc(F)cc3)c3c(n2)CCC[C@H](O)CC3)CC1 |
